According to ChEMBL document CHEMBL4184338, “In Vitro and In Vivo Demonstration of Human-Ovarian-Cancer Necrosis through a Water-Soluble and Near-Infrared-Absorbing Chlorin” (J Med Chem, 2018):
≈ marks a conversion by molar mass, not a printed value. Each block holds one compound with its values, some of them ahead of it. Calls of active or inactive are those of the source. The calls are words filed in the database; no cut-off is given here.

What was measured:
[1] = Solubility in 25% aqueous ethanolic medium at 25 degC after 24 hrs by UV-VIS spectrometric method; assay type: physicochemical
[2] = Induction of singlet oxygen generation in methanol at 3 uM in presence of light by DPBF-based chemical trapping method; assay type: functional
[3] = Drug uptake in human SKOV3 cells at 20 uM after 1 hr in presence of 200 J/cm'2 light by Hoechst 33342 staining-based confocal microscopic method; assay type: ADME, cell-based; conditions: sk-ov-3, 1 h
In short: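 SKOV-3 cells on chambered glass slides incubated with 20 μM compound for 1 h. Rinsed with PBS, stained with Hoechst 33342 (1 μg/mL), imaged by confocal microscopy.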

[4] = Drug uptake in mitochondria of human SKOV3 cells at 20 uM after 1 hr in presence of 200 J/cm'2 light by MitoTracker Red probe/Hoechst 33342 staining-based confocal microscopic method; assay type: ADME; conditions: sk-ov-3, 1 h
SK-OV-3 [5] = assay: Phototoxicity against human SKOV3 cells assessed as decrease in cell viability after 24 hrs in presence of 200 J/cm'2 light by MTT assay; assay type: functional, cell-based
In short: (§1)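 Cell lines given varied compound concentrations, then irradiated (600-750 nm source, 200 J/cm2 at 50 mW/cm2) or kept dark. Viability by MTT at 24 h after treatment; IC50 from the dose-response. Three independent experiments averaged.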

IMR-32 = assay: Phototoxicity against human IMR32 cells assessed as decrease in cell viability after 24 hrs in presence of 200 J/cm'2 light by MTT assay; assay type: functional, cell-based; conditions: IMR-32, light or radiation study; in short: as §1
MCF7 = assay: Phototoxicity against human MCF7 cells assessed as decrease in cell viability after 24 hrs in presence of 200 J/cm'2 light by MTT assay; assay type: functional, cell-based; conditions: MCF7, light or radiation study; in short: as §1
MDA-MB-231 = assay: Phototoxicity against human MDA-MB-231 cells assessed as decrease in cell viability after 24 hrs in presence of 200 J/cm'2 light by MTT assay; assay type: functional, cell-based; conditions: MDA-MB-231, light or radiation study; in short: as §1
[6] = Dark toxicity in human SKOV3 cells assessed as alteration in cell morphology by phase-contrast microscopic method; assay type: cell-based; conditions: sk-ov-3
In short: (§2)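 SKOV-3 cells given compound, kept dark or irradiated (200 J/cm2, 50 mW/cm2). Morphology examined by phase-contrast microscopy (100X).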

SK-OV-3 [7] = assay: Phototoxicity in human SKOV3 cells assessed as alteration in cell morphology in presence of 200 J/cm'2 light by phase-contrast microscopic method; assay type: functional, cell-based; in short: as §2
SK-OV-3 [8] = assay: Cell cycle arrest in human SKOV3 cells assessed as accumulation at sub-G1 phase at 20 uM after 12 hrs in presence of 200 J/cm'2 light by propidium iodide staining-based flow cytometric method (reference value: 7%); assay type: functional
SK-OV-3 [9] = assay: Cell cycle arrest in human SKOV3 cells assessed as accumulation at sub-G1 phase at 20 uM after 24 hrs in presence of 200 J/cm'2 light by propidium iodide staining-based flow cytometric method (reference value: 7%); assay type: functional
SK-OV-3 [10] = assay: Induction of necrosis in human SKOV3 cells at 20 uM in presence of 200 J/cm'2 light by propidium iodide staining-based flow cytometric method (reference value: 7.45%); assay type: functional
In short: (§3)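 Unfixed SKOV-3 cells given 20 μM compound, with or without light (600-720 nm, 200 J/cm2). Harvested, PBS-washed, stained with propidium iodide (10 μg/mL) for 20 min. PI-positive membrane-damaged fraction measured by flow cytometry.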

[11] = Photostability of compound; assay type: physicochemical
SK-OV-3 [12] = assay: Induction of reactive oxygen species formation in human SKOV3 cells at 20 uM in presence of 200 J/cm'2 light by CM-H2DCFDA probe-based confocal microscopic method; assay type: functional, cell-based
SK-OV-3 [13] = assay: Induction of reactive oxygen species formation in human SKOV3 cells at 20 uM in presence of 200 J/cm'2 light by CM-H2DCFDA probe-based flow cytometric method (reference value: <1%); assay type: functional
Homo sapiens [14] = species on record: Homo sapiens; assay: Disruption of F-actin organization in human SKOV3 cells at 20 uM in presence of 200 J/cm'2 light by TRITC labeled phalloidin/DAPI staining-based confocal microscopic method; assay type: cell-based
In short: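 SKOV-3 cells on coverslips: untreated, 20 μM compound in the dark, or 20 μM compound plus irradiation (600-720 nm, 200 J/cm2). Fixed in 4% paraformaldehyde/PBS, permeabilised with 0.1% Triton X-100, stained with TRITC-phalloidin (1:50, 1 h). DAPI counterstain, confocal imaging.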

SK-OV-3 [15] = assay: Disruption of mitochondrial membrane potential in human SKOV3 cells at 20 uM in presence of 200 J/cm'2 light by MitoTracker Red probe/Hoechst 33342 staining-based confocal microscopic method; assay type: functional, cell-based
In short: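 Control SKOV-3 cells and cells after photodynamic treatment (20 μM compound, 600-720 nm, 200 J/cm2) loaded with 200 nM MitoTracker Red CMXRos, 30 min at 37 °C. Formaldehyde-fixed, nuclear counterstain, confocal microscopy.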

SK-OV-3 [16] = assay: Antitumor activity against human SKOV3 cells xenografted in FoxN1 nude mouse assessed as decrease in tumor volume at 20 mg/kg, iv measured up to day 14 in presence of 100 J/cm'2 light; assay type: functional, organism-based
In short: (§4)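 3-4 million SKOV-3 cells injected subcutaneously into the flank of 6-8 week old FoxN1 nude mice (20-25 g). At tumour volumes of about 100-150 mm3, randomised into four groups of six: untreated, light only, compound only, and compound plus light. Compound given iv at 20 mg/Kg in physiological saline. Irradiation 24 h later at 100 J/cm2, 100 mW/cm2, 600-750 nm source, under ip ketamine (60 mg/Kg)/xylazine (8 mg/Kg). Tumour volume by calipers, V=LW2/2, followed over two weeks. Tissues processed for H&E histology.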

SK-OV-3 [17] = assay: Antitumor activity against human SKOV3 cells xenografted in FoxN1 nude mouse assessed as disappearance of scar at site of tumor at 20 mg/kg, iv measured up to day 14 in presence of 100 J/cm'2 light; assay type: functional, organism-based; in short: as §4
SK-OV-3 [18] = assay: Antitumor activity against human SKOV3 cells xenografted in FoxN1 nude mouse assessed as elimination of neoplastic cells in tumor at 20 mg/kg, iv measured on day 14 in presence of 100 J/cm'2 light by hematoxylin-and-eosin staining-based assay; assay type: functional, organism-based; in short: as §4
Mus musculus [19] = assay: Toxicity in FoxN1 nude mouse xenografted with human SKOV3 cells assessed as effect on skin around peritumoral area at 20 mg/kg, iv measured up to day 14 in presence of 100 J/cm'2 light; assay type: organism-based; conditions: in vivo; in short: as §4
[20] = Drug uptake in neoplastic tumor of FoxN1 nude mouse xenografted with human SKOV3 cells at 20 mg/kg administered intratumorally measured at 12 hrs by fluorescence microscopic method; assay type: ADME, organism-based, Neoplasm; conditions: in vivo, other
In short: (§5)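 Compound injected intratumorally into SKOV-3 xenograft-bearing nude mice. Tumours biopsied 12 h after administration, then sectioned. Sections DAPI-counterstained and examined for red compound fluorescence by fluorescence microscopy.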

[21] = Drug uptake in stromal cells of FoxN1 nude mouse xenografted with human SKOV3 cells at 20 mg/kg administered intratumorally measured at 12 hrs by fluorescence microscopic method; assay type: ADME, organism-based; conditions: in vivo, other; in short: as §5
[22] = Drug uptake in fibrous tissue cells of FoxN1 nude mouse xenografted with human SKOV3 cells at 20 mg/kg administered intratumorally measured at 12 hrs by fluorescence microscopic method; assay type: ADME, organism-based; conditions: in vivo, other; in short: as §5
Mus musculus [23] = assay: Toxicity in FoxN1 nude mouse xenografted with human SKOV3 cells assessed as effect on liver morphology at 20 mg/kg, iv measured on day 14 in presence of 100 J/cm'2 light by hematoxylin-and-eosin staining-based assay; assay type: organism-based; conditions: in vivo; in short: as §4
Mus musculus [24] = assay: Toxicity in FoxN1 nude mouse xenografted with human SKOV3 cells assessed as effect on kidney morphology at 20 mg/kg, iv measured on day 14 in presence of 100 J/cm'2 light by hematoxylin-and-eosin staining-based assay; assay type: organism-based; conditions: in vivo; in short: as §4
Mus musculus [25] = assay: Toxicity in FoxN1 nude mouse xenografted with human SKOV3 cells assessed as effect on spleen morphology at 20 mg/kg, iv measured on day 14 in presence of 100 J/cm'2 light by hematoxylin-and-eosin staining-based assay; assay type: organism-based; conditions: in vivo; in short: as §4
Mus musculus [26] = assay: Toxicity in FoxN1 nude mouse xenografted with human SKOV3 cells assessed as effect on heart morphology at 20 mg/kg, iv measured on day 14 in presence of 100 J/cm'2 light by hematoxylin-and-eosin staining-based assay; assay type: organism-based; conditions: in vivo; in short: as §4
Mus musculus [27] = assay: Toxicity in FoxN1 nude mouse xenografted with human SKOV3 cells assessed as effect on lung morphology at 20 mg/kg, iv measured on day 14 in presence of 100 J/cm'2 light by hematoxylin-and-eosin staining-based assay; assay type: organism-based; conditions: in vivo; in short: as §4
SK-OV-3 [28] = assay: Induction of reactive oxygen species formation in human SKOV3 cells at 20 uM in absence of light by CM-H2DCFDA probe-based confocal microscopic method; assay type: cell-based; conditions: sk-ov-3, 20 µM
SK-OV-3 [29] = assay: Cell cycle arrest in human SKOV3 cells assessed as accumulation at sub-G1 phase at 20 uM after 12 hrs in absence of light by propidium iodide staining-based flow cytometric method (reference value: 2.2%); conditions: sk-ov-3, 12 h
SK-OV-3 [30] = assay: Induction of necrosis in human SKOV3 cells at 20 uM in absence of light by propidium iodide staining-based flow cytometric method (reference value: 7.03%); assay type: cell-based; conditions: sk-ov-3, 20 µM; in short: as §3
Homo sapiens [31] = species on record: Homo sapiens; assay: Binding affinity to F-actin in human SKOV3 cells at 20 uM after 1 hr in presence of 200 J/cm'2 light by TRITC labeled phalloidin/DAPI staining-based confocal microscopic method

solubility at 24 h [1]: 600 µM (≈ 408 µg/mL)
SMILES: Oc1cccc(-c2c3nc(c(-c4cccc(O)c4)c4ccc([nH]4)c(-c4cccc(O)c4)c4nc(c(-c5cccc(O)c5)c5ccc2[nH]5)CC4)C=C3)c1 [TEMOPORFIN]

solubility at 24 h [1]: 3640 µM (≈ 2710 µg/mL)
Drug uptake [3]: Active
Drug uptake [4]: Active
Stability [11]: Stable
Drug uptake [20]: Active
Drug uptake [21]: Not Active
Drug uptake [22]: Not Active
Activity (SK-OV-3 [29]): 1%
SMILES: Oc1ccc(-c2c3nc(c(-c4ccc(O)c(O)c4)c4ccc([nH]4)c(-c4ccc(O)c(O)c4)c4nc(c(-c5ccc(O)c(O)c5)c5ccc2[nH]5)CC4)C=C3)cc1O
Activity [2]: 80%
Activity (SK-OV-3 [5]): Dose-dependent effect
IC50 (SK-OV-3 [5]; SK-OV-3, light or radiation study): 11.2 µM
IC50 (IMR-32): 3.5 µM
IC50 (MCF7): 4.4 µM
IC50 (MDA-MB-231): 6.1 µM
Activity [6]: Non-Toxic
Activity (SK-OV-3 [7]): Active
Activity (SK-OV-3 [8]): 59.6%
Activity (SK-OV-3 [9]): 76.7%
Activity (SK-OV-3 [10]): 79.48%
Activity (SK-OV-3 [12]): Active
Activity (SK-OV-3 [13]): 73%
Activity (Homo sapiens [14]): Active
Activity (SK-OV-3 [15]): Active
Activity (SK-OV-3 [16]): Active
Activity (SK-OV-3 [17]): Active
Activity (SK-OV-3 [18]): Active
Activity (Mus musculus [19]): Non-Toxic
Activity (Mus musculus [23]): Non-Toxic
Activity (Mus musculus [24]): Non-Toxic
Activity (Mus musculus [25]): Non-Toxic
Activity (Mus musculus [26]): Non-Toxic
Activity (Mus musculus [27]): Non-Toxic
Activity (SK-OV-3 [28]): Non-Toxic
Activity (SK-OV-3 [30]): 8.98%
Activity (Homo sapiens [31]): Active
